Test results reported in ChEMBL document CHEMBL3259728, “Design, synthesis and biological evaluation of some novel substituted quinazolines as antitumor agents” (2014).

How the values were obtained:
Assay type in all cases: functional
U-251 = test: Growth inhibition of human U251 cells assessed as cell growth at 10^-4 M after 48 hrs by SRB assay; settings: U-251, 48 h, read-out: Activity
[1] = Growth inhibition of human OVCAR8 cells assessed as cell growth at 10^-8 M after 48 hrs by SRB assay; settings: OVCAR-8, 48 h, read-out: Activity
SK-MEL-28 = test: Growth inhibition of human SK-MEL-28 cells assessed as cell growth at 10^-8 M after 48 hrs by SRB assay; settings: SK-MEL-28, 48 h, read-out: Activity
Malme-3M = test: Growth inhibition of human MALME-3M cells assessed as cell growth at 10^-8 M after 48 hrs by SRB assay; settings: read-out: Activity
KM12 = test: Growth inhibition of human KM12 cells assessed as cell growth at 10^-8 M after 48 hrs by SRB assay; settings: KM12, 48 h, read-out: Activity
HT-29 = test: Growth inhibition of human HT-29 cells assessed as cell growth at 10^-8 M after 48 hrs by SRB assay; settings: HT-29, 48 h, read-out: Activity
NCI-H322M = test: Growth inhibition of human NCI-H322M cells assessed as cell growth at 10^-8 M after 48 hrs by SRB assay; settings: read-out: Activity
RPMI-8226 = test: Growth inhibition of human RPMI8226 cells assessed as cell growth at 10^-8 M after 48 hrs by SRB assay; settings: RPMI-8226, 48 h, read-out: Activity
DU-145 = test: Growth inhibition of human DU145 cells assessed as cell growth at 10^-5 M after 48 hrs by SRB assay; settings: DU-145, 48 h, read-out: Activity
Summary of the method: (§1)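 Five-dose NCI panel protocol. Each dose (10^-4 to 10^-8 M, 10-fold steps) was given as 48 h continuous exposure, and protein was measured by SRB staining. Percentage growth at each level is [(Ti−Tz)/(C−Tz)]×100, where Tz is time-zero absorbance and C is untreated control.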

[2] = Growth inhibition of human SF539 cells assessed as cell growth at 10^-5 M after 48 hrs by SRB assay; settings: SF-539, 48 h, read-out: Activity
[3] = Growth inhibition of human HOP92 cells assessed as cell growth at 10^-5 M after 48 hrs by SRB assay; settings: HOP-92, 48 h, read-out: Activity
SR = test: Growth inhibition of human SR cells assessed as cell growth at 10^-5 M after 48 hrs by SRB assay; settings: read-out: Activity
[4] = Growth inhibition of human MOLT4 cells assessed as cell growth at 10^-5 M after 48 hrs by SRB assay; settings: MOLT-4, 48 h, read-out: Activity
[5] = Growth inhibition of human BT549 cells assessed as cell growth at 10^-6 M after 48 hrs by SRB assay; settings: BT-549, 48 h, read-out: Activity; summary of the method: as §1
MDA-MB-231 = test: Growth inhibition of human MDA-MB-231 cells assessed as cell growth at 10^-6 M after 48 hrs by SRB assay; settings: MDA-MB-231, 48 h, read-out: Activity
A498 = test: Growth inhibition of human A498 cells assessed as cell growth at 10^-6 M after 48 hrs by SRB assay; settings: A498, 48 h, read-out: Activity; summary of the method: as §1
[6] = Growth inhibition of human OVCAR4 cells assessed as cell growth at 10^-6 M after 48 hrs by SRB assay; settings: OVCAR-4, 48 h, read-out: Activity
MDA-MB-435 = test: Growth inhibition of human MDA-MB-435 cells assessed as cell growth at 10^-6 M after 48 hrs by SRB assay; settings: MDA-MB-435, 48 h, read-out: Activity
M14 [7] = test: Growth inhibition of human M14 cells assessed as cell growth at 10^-6 M after 48 hrs by SRB assay; settings: M14, 48 h, read-out: Activity
[8] = Growth inhibition of human OVCAR5 cells assessed as cell growth at 10^-5 M after 48 hrs by SRB assay; settings: OVCAR-5, 48 h, read-out: Activity
[9] = Growth inhibition of human OVCAR3 cells assessed as cell growth at 10^-5 M after 48 hrs by SRB assay; settings: OVCAR-3, 48 h, read-out: Activity
[10] = Growth inhibition of human EKVX cells assessed as cell growth at 10^-6 M after 48 hrs by SRB assay; settings: read-out: Activity
NCI-H23 [11] = test: Growth inhibition of human NCI-H23 cells assessed as cell growth at 10^-7 M after 48 hrs by SRB assay; settings: NCI-H23, 48 h, read-out: Activity
COLO 205 [12] = test: Growth inhibition of human COLO205 cells assessed as cell growth at 10^-6 M after 48 hrs by SRB assay; settings: COLO 205, 48 h, read-out: Activity; summary of the method: as §1
[13] = Growth inhibition of human EKVX cells assessed as cell growth at 10^-8 M after 48 hrs by SRB assay; settings: read-out: Activity
[14] = Growth inhibition of human OVCAR8 cells assessed as cell growth at 10^-7 M after 48 hrs by SRB assay; settings: OVCAR-8, 48 h, read-out: Activity
M14 [15] = test: Growth inhibition of human M14 cells assessed as cell growth at 10^-7 M after 48 hrs by SRB assay; settings: M14, 48 h, read-out: Activity
COLO 205 [16] = test: Growth inhibition of human COLO205 cells assessed as cell growth at 10^-7 M after 48 hrs by SRB assay; settings: COLO 205, 48 h, read-out: Activity; summary of the method: as §1
MDA-MB-468 = test: Growth inhibition of human MDA-MB-468 cells assessed as cell growth at 10^-8 M after 48 hrs by SRB assay; settings: MDA-MB-468, 48 h, read-out: Activity
ACHN = test: Growth inhibition of human ACHN cells assessed as cell growth at 10^-8 M after 48 hrs by SRB assay; settings: read-out: Activity; summary of the method: as §1
NCI-H23 [17] = test: Cytotoxicity against human NCI-H23 cells after 48 hrs by SRB assay; settings: NCI-H23, 48 h
Summary of the method: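 NCI 60-cell-line panel of human tumour lines from nine cancer types. Continuous 48 h exposure at five 10-fold dilutions from 10^-4 to 10^-8 M, with 5-FU as positive control. SRB protein stain read spectrophotometrically at time zero, untreated control and each concentration. GI50, TGI and LC50 were derived from the [(Ti−Tz)/(C−Tz)]×100 growth relations, and out-of-range values are given as > or < the tested limits.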

T47D = test: Growth inhibition of human T47D cells assessed as cell growth at 10^-4 M after 48 hrs by SRB assay; settings: read-out: Activity
MCF7 = test: Growth inhibition of human MCF7 cells assessed as cell growth at 10^-4 M after 48 hrs by SRB assay; settings: MCF7, 48 h, read-out: Activity
[18] = Growth inhibition of human OVCAR4 cells assessed as cell growth at 10^-4 M after 48 hrs by SRB assay; settings: OVCAR-4, 48 h, read-out: Activity

Compound: Cc1ccc(-c2nc3ccc(Cl)cc3c(=O)n2/N=C/c2ccccc2)cc1
- growth at 100 µM (U-251): 7%
- growth at 0.01 µM [1]: 101%
- growth at 0.01 µM (SK-MEL-28): 102%
- growth at 0.01 µM (Malme-3M): 92%
- growth at 0.01 µM (KM12): 95%
- growth at 0.01 µM (HT-29): 100%
- growth at 0.01 µM (NCI-H322M): 87%
- growth at 0.01 µM (RPMI-8226): 95%
- growth at 10 µM (DU-145): 55%
- growth at 10 µM [2]: 73%
- growth at 10 µM [3]: 43%
- growth at 10 µM (SR): 63%
- growth at 10 µM [4]: 88%
- growth at 1 µM [5]: 103%
- growth at 1 µM (MDA-MB-231): 78%
- growth at 1 µM (A498): 85%
- growth at 1 µM [6]: 101%
- growth at 1 µM (MDA-MB-435): 87%
- growth at 1 µM (M14 [7]): 97%
- growth at 10 µM [8]: 74%
- growth at 10 µM [9]: 34%
- growth at 1 µM [10]: 76%
- growth at 0.1 µM (NCI-H23 [11]): 89%
- growth at 1 µM (COLO 205 [12]): 119%
- growth at 0.01 µM [13]: 92%
- growth at 0.1 µM [14]: 100%
- growth at 0.1 µM (M14 [15]): 96%
- growth at 0.1 µM (COLO 205 [16]): 116%
- growth at 0.01 µM (MDA-MB-468): 91%
- growth at 0.01 µM (ACHN): 93%
- GI50 (NCI-H23 [17]; read-out: GI50): 100 µM
- CC50 (NCI-H23 [17]; read-out: LC50 (the source's name)): > 100 µM
- TGI (NCI-H23 [17]; read-out: TGI): > 100 µM
- GI50 (NCI-H23 [17]; read-out: pGI50 (converted)): > 100 µM
- CC50 (NCI-H23 [17]; read-out: pLC50 (the source's name) (converted)): > 100 µM
- TGI (NCI-H23 [17]; read-out: pTGI): > 100 µM
- growth at 100 µM (T47D): 14%
- growth at 100 µM (MCF7): 38%
- growth at 100 µM [18]: 26%
